ChEMBL document CHEMBL2046332, “Substrate analog studies of the ω-regiospecificity of Mycobacterium tuberculosis cholesterol metabolizing cytochrome P450 enzymes CYP124A1, CYP125A1 and CYP142A1” (Bioorg Med Chem, 2012)
Activity calls are given as the source filed them. The calls are words filed in the database; no cut-off is given here.

What was measured:
[1] = tested on: Mycobacterium tuberculosis; test: Activity of Mycobacterium tuberculosis CYP124A1 assessed as apparent turnover number at 50 uM incubated for 1 hr at 25 degC by GC-MS method
Procedure, shortened: (§1)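 Each P450 (250 nM) was incubated with 50 μM substrate, 5 μg catalase, 50 μg/mL ferredoxin, 0.16 U/mL ferredoxin-NADP+ reductase, and an NADPH-regenerating system (1 mM glucose-6-phosphate, 2.4 U/mL G6P dehydrogenase, 5 mM MgCl2, 800 μM NADP+). Buffer was 50 mM potassium phosphate pH 7.5, 25 °C, 1 h. Quenched with HCl, extracted into hexanes, TMS-derivatised, GC-MS. Controls lacked P450 or NADPH.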

[2] = tested on: Mycobacterium tuberculosis; test: Binding affinity to Mycobacterium tuberculosis CYP124A1 assessed as type 1 binding mode at 0.05 to 0.2 uM by UV-visible spectrophotometry
Procedure, shortened: (§2)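 Spectral titration of each P450 with steroid solubilised in methyl β-cyclodextrin. Ligand-induced low-spin/high-spin shifts were followed in the Soret region and at ~650 nm to assign binding type. Absolute spectra of the P450–steroid complexes were also examined.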

[3] = target: T1, Steroid C26-monooxygenase (Mycobacterium tuberculosis, UniProt P9WPP1); test: Binding affinity to Mycobacterium tuberculosis CYP125A1 by UV-visible spectrophotometry; conditions: read-out: Kd(app); procedure, shortened: as §2
T1 sequence (P9WPP1 whole entry): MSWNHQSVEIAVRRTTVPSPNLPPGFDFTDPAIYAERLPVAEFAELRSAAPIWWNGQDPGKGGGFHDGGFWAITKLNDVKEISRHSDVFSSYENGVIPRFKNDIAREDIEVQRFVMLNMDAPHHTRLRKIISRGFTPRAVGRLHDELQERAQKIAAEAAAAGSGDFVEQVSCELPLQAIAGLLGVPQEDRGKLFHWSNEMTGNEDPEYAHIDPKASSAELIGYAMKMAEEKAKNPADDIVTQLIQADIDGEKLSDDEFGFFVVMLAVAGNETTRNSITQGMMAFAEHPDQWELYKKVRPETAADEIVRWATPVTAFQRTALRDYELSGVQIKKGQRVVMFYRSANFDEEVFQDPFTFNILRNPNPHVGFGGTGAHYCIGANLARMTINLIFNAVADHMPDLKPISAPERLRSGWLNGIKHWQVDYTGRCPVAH

[4] = Binding affinity to Mycobacterium tuberculosis CYP142A1 by UV-visible spectrophotometry; conditions: read-out: Kd(app); procedure, shortened: as §2
[5] = target: T1, Steroid C26-monooxygenase; test: Activity of Mycobacterium tuberculosis CYP125A1 assessed as apparent turnover number at 50 uM incubated for 1 hr at 25 degC by GC-MS method; procedure, shortened: as §1
[6] = target: T1, Steroid C26-monooxygenase; test: Activity of Mycobacterium tuberculosis CYP125A1 assessed as relative apparent turnover number at 50 uM incubated for 1 hr at 25 degC by GC-MS method relative to cholesterol
[7] = tested on: Mycobacterium tuberculosis; test: Activity of Mycobacterium tuberculosis CYP124A1 assessed as relative apparent turnover number at 50 uM incubated for 1 hr at 25 degC by GC-MS method relative to cholesterol
[8] = tested on: Mycobacterium tuberculosis; test: Binding affinity to Mycobacterium tuberculosis CYP142A1 assessed as type 1 binding mode at 0.05 to 0.2 uM by UV-visible spectrophotometry; procedure, shortened: as §2
[9] = target: T1, Steroid C26-monooxygenase; test: Binding affinity to Mycobacterium tuberculosis CYP125A1 assessed as type 1 binding mode at 0.05 to 0.2 uM by UV-visible spectrophotometry; procedure, shortened: as §2
[10] = tested on: Mycobacterium tuberculosis; test: Binding affinity to Mycobacterium tuberculosis CYP124A1 assessed as type 1a binding mode at > 0.05 to 0.2 uM by UV-visible spectrophotometry; procedure, shortened: as §2
[11] = target: T1, Steroid C26-monooxygenase; test: Binding affinity to Mycobacterium tuberculosis CYP125A1 assessed as type 1a binding mode at > 0.05 to 0.2 uM by UV-visible spectrophotometry; procedure, shortened: as §2
[12] = tested on: Mycobacterium tuberculosis; test: Activity of Mycobacterium tuberculosis CYP142A1 assessed as relative apparent turnover number at 50 uM incubated for 1 hr at 25 degC by GC-MS method relative to cholesterol
[13] = tested on: Mycobacterium tuberculosis; test: Activity of Mycobacterium tuberculosis CYP142A1 assessed as apparent turnover number at 50 uM incubated for 1 hr at 25 degC by GC-MS method; procedure, shortened: as §1
[14] = Binding affinity to Mycobacterium tuberculosis CYP124A1 by UV-visible spectrophotometry; conditions: read-out: Kd(app); procedure, shortened: as §2
[15] = tested on: Mycobacterium tuberculosis; test: Time dependent inhibition of Mycobacterium tuberculosis CYP142A1 at 50 uM incubated up to 3 hrs by HPLC
Procedure, shortened: (§3)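 P450 (5 μM) was pre-incubated with 50 μM test sterol in 50 mM potassium phosphate pH 7.5 with ferredoxin, reductase, catalase and NADPH-regenerating system. Controls received MβCD vehicle only. Aliquots taken over time were diluted twenty-fold into buffer with 50 μM cholest-4-en-3-one, spinach ferredoxin, reductase and 1 mM NADPH, run 10 min at 25 °C, and analysed by HPLC. Residual activity = % of control.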

[16] = tested on: Mycobacterium tuberculosis; test: Time dependent inhibition of Mycobacterium tuberculosis CYP124A1 at 50 uM incubated up to 3 hrs by HPLC; procedure, shortened: as §3

Row | Structure (SMILES) | Kcat(app) [1] [s⁻¹] | Activity [2] | Kd [3] [nM] | Kd [4] [nM] | Kcat(app) [5] [s⁻¹] | Activity [6] [%] | Activity [7] [%] | Activity [8] | Activity [9] | Activity [10] | Activity [11] | Activity [12] [%] | Kcat(app) [13] [s⁻¹] | Kd [14] [nM] | inhibition [15] | inhibition [16]
1 | CC=C(C)CCC[C@@H](C)[C@H]1CC[C@H]2[C@@H]3CC=C4C[C@@H](O)CC[C@]4(C)[C@H]3CC[C@]12C (mixture of isomers) | 0.005 | Active | 450 | 160 | 0.135 | 29.9 | 22.4 | Active | Active | Active | – | – | – | – | – | –
2 | C[C@H](CCCBr)[C@H]1CC[C@H]2[C@@H]3CC=C4C[C@@H](O)CC[C@]4(C)[C@H]3CC[C@]12C | – | Active | – | – | – | – | – | Active | – | – | Active | – | – | – | – | –
3 | CCCCC[C@@H](C)[C@H]1CC[C@H]2[C@@H]3CC=C4C[C@@H](O)CC[C@]4(C)[C@H]3CC[C@]12C | 0.0117 | Active | – | – | 0.085 | 18 | 48.6 | Active | Active | – | – | 11.7 | 0.0317 | – | – | –
4 | CC(Br)CCC[C@@H](C)[C@H]1CC[C@H]2[C@@H]3CC=C4C[C@@H](O)CC[C@]4(C)[C@H]3CC[C@]12C (mixture of isomers) | 0.0168 | Active | – | – | 0.3037 | 65.1 | 67.3 | Active | Active | – | – | 107 | 0.299 | – | – | –
5 | C=C(C)CCC[C@@H](C)[C@H]1CC[C@H]2[C@@H]3CC=C4C[C@@H](O)CC[C@]4(C)[C@H]3CC[C@]12C | 0.00667 | Active | 250 | – | 0.178 | 37 | 26.2 | Active | – | – | Active | 6.7 | 0.0183 | 150 | – | –
6 | CC(C)=CCC[C@@H](C)[C@H]1CC[C@H]2[C@@H]3CC=C4C[C@@H](O)CC[C@]4(C)[C@H]3CC[C@]12C [DESMOSTEROL] | 0.0228 | Active | – | – | 0.2215 | 47.5 | 91.2 | Active | Active | – | – | 41.4 | 0.115 | – | – | –
7 | CC(C)CCC[C@@H](C)[C@H]1CC[C@H]2[C@@H]3CC[C@@H]4C[C@@H](O)CC[C@]4(C)[C@H]3CC[C@]12C [COPROSTANOL] | 0.0172 | Active | – | – | 0.2373 | 50.9 | 68.4 | Active | Active | – | – | 43.1 | 0.12 | – | – | –
8 | CSCCC[C@@H](C)[C@H]1CC[C@H]2[C@@H]3CC=C4C[C@@H](O)CC[C@]4(C)[C@H]3CC[C@]12C | – | Active | – | – | – | – | – | Active | – | – | Active | – | – | – | – | –
9 | C=CCCC[C@@H](C)[C@H]1CC[C@H]2[C@@H]3CC=C4C[C@@H](O)CC[C@]4(C)[C@H]3CC[C@]12C | 0.0005 | Active | – | – | 0.0367 | 8 | 1.9 | Active | Active | – | – | 6.7 | 0.0183 | – | inactive | inactive
